To fix the notation:
B1: tRNA (parent)
chain: GUUCCGUUGGCGUAAUGGUAACGCGUCUCCCUCCUAAGGAGAAGACUGCGGGUUCGAGUCCCGUACGGAACG

The source of these data is the RNAGym collection of RNA variant scans (doi:10.1126/science.aae0568).

Variants at the floor of the assay were thinned out. Some results are limits rather than exact numbers.

The data set covers variants of B1. The data set can be described thus: yeast fitness relative to wild type (ratio to wild type); higher = fitter; tRNA-Arg(CCU), competitive growth, 37 C, YPD. The gist of the method: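 Gene amplicons from the start population and from each of six end populations were read by 100-nucleotide paired-end sequencing. Those end populations came from pooled Saccharomyces cerevisiae strains carrying tRNA-Arg(CCU) gene variants at the native locus, competed in YPD at 37°C for 24 hours. Fitness relative to wild type was worked out from changes in genotype frequencies. Genotypes needed ≥ 100 starting reads, and estimates < 0.5 were set to 0.5.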
On to C5U C11A C24G C27G A36U G38C U53G, for which the yeast fitness is at most 0.5.
For G12A C46G A70G, the yeast fitness amounted to 0.703.
As for U13C A20G G39A G48C, the yeast fitness was at most 0.5.
Consider A40U G48A U64G, for which the yeast fitness was determined as 0.631.
In the case of U8C C27A A40G C46G C62G it was at most 0.5.
On to U13A C24G G25A C31U, for which the yeast fitness was at most 0.5.
Regarding C31A C33U G41A C62A, the yeast fitness is at most 0.5.
As to G12A U13A A14G A21G C33U, the yeast fitness is at most 0.5.
With G12A C24A U64C, the yeast fitness was 0.682.
The same measure for C5U A14G A65G: 0.69.
Consider C31U G50A G67A, for which the yeast fitness is 0.63.
Take U2C C60A C66U: the yeast fitness stood at 0.576.
As for U2A G10C C27G G39U G50C G58A, the yeast fitness was at most 0.5.
Consider A37G A42C, for which the yeast fitness came to 0.806.
The same measure for C5U C46U C60G: at most 0.5.
In the case of C4U C60U C62A it was at most 0.5.
Turning to U3G C33U A42G C61A, the yeast fitness came to 0.538.
For the variant A37G G51C A70U, the yeast fitness was at most 0.5.
Consider A37U A57G, for which the yeast fitness amounted to 0.648.
For C33G C60G, the yeast fitness was at most 0.5.
In the case of G6C U8C C34G A45G A65U it was at most 0.5.
Regarding C5G U54C G56C G58A, the yeast fitness is at most 0.5.
In the case of C29A C46G A65G A70U it was at most 0.5; in that of G9A A42C, 0.855.
The same measure for A15U C22G C31U A57C U64A G68A: 0.553; for U7A A21C C33A A45U: 0.616.
The same measure for U2G A14U C22G C30G G58A: at most 0.5.
As to A15C G17C A36C G38C G48A, the yeast fitness was at most 0.5.
Regarding A42U A69C, the yeast fitness was 0.959.
On to A15G C31A A70U, for which the yeast fitness was 0.639.
The same measure for C5U U7C G68C: at most 0.5; for C5U C22U A37C C55A: 0.538.
The same measure for A15G A45U G48A: 0.636.
In the case of U2C C29A G63A it was at most 0.5; in that of G12A C34A G52C C60A, at most 0.5.
Take G18C C49G C61G: the yeast fitness is at most 0.5.
Take A45G A65G A70C: the yeast fitness was determined as 0.666.
As to C24G G39C A57G A65G, the yeast fitness is at most 0.5.
In the case of G18C U26A U53C it was 0.549.
In the case of U19A C31G A70U it was 0.919; in that of G52A C62U, 0.765; in that of U8C A57U C61U, 0.536.
The same measure for U2A U28C G39A G68A: at most 0.5.
Consider U3G U8C G68C, for which the yeast fitness was at most 0.5.
With U16C U35G G48C C66U, the yeast fitness is at most 0.5.
In the case of U7C C29U C46U A65U, the yeast fitness was at most 0.5.
With U8A G9U A42C G52C, the yeast fitness was at most 0.5.
In the case of C4G U13A A21C A43U A45G it was 0.559; in that of A42C C61U, 0.668; in that of A15G A37C G50C, 0.601.
As to G6A U8C A69C, the yeast fitness was found to be 0.678.
The same measure for U32A A36C A70G: at most 0.5; for A20U A21C: 0.651; for A14G A36U G39A C60G: at most 0.5.
On to C11U A40G, for which the yeast fitness stood at 0.866.
In the case of C22G U26A C30A A42U it was 0.692; in that of G12C A20U C33U, 0.555; in that of U35G U53G, 0.592.
Turning to C4A A45C U47A, the yeast fitness amounted to 0.708.
Take C31G A42G: the yeast fitness was found to be 0.721.
In the case of U13C A15U G23A C33A A42G G56A it was at most 0.5; in that of U32G A42G C46U G51A, at most 0.5.
In the case of U26A A65C it was 0.946; in that of C5G U47A, 0.731.
In the case of C55U G68U it was 0.64.
For the variant C27A A42C G68C, the yeast fitness was at most 0.5.
Turning to A21U C29A C30U C62G U64A, the yeast fitness was at most 0.5.
In the case of C5A A15C C29A C60G it was at most 0.5; in that of A21C C22G G38C, 0.52; in that of C22G U59A A69G, at most 0.5.
As to C24G C34U U53C C55G C62A, the yeast fitness was at most 0.5.
As to U3G C5G A20C A43C, the yeast fitness turned out to be 0.557.
In the case of C22A A37U it was 0.578; in that of G25U C29G A42C, at most 0.5.
In the case of G17C A45U A65C it was at most 0.5; in that of A15C U16C A37C C60A, at most 0.5; in that of G25C C29U C34G, at most 0.5.
In the case of C4G U8G C24A C31G G50A A69U, the yeast fitness is at most 0.5.
The same measure for C30U G38C C55G C61U: at most 0.5; for C4G G10C: 0.659.
For the variant C5A C22G, the yeast fitness was determined as 0.862.
Take A21C C62U C66U: the yeast fitness amounted to 0.533.
In the case of U7G G23C A45U G51C it was at most 0.5.
Turning to C11G C29U C34U C62A U64C C66U, the yeast fitness is at most 0.5.
Regarding A20C A42C G48A, the yeast fitness was determined as 0.591.
In the case of C5G A15U C30A C31A C66G it was at most 0.5; in that of C24U U54A, 0.624; in that of C11G A15C C30U U53A C61G, at most 0.5.
In the case of U8A G17A C31U C33U C34U C46G C62A it was at most 0.5; in that of A20G U32G, 0.672.
For the variant C33U C61U C66G, the yeast fitness was found to be 0.543.
Take G23A C27U C34U A45C A70U: the yeast fitness was found to be 0.57.
In the case of G6C U7G G17C U53A it was at most 0.5; in that of U13A A21C, 0.65; in that of U3G C5U G10A C55U, at most 0.5.
On to C4G G9C G52A G63C, for which the yeast fitness was at most 0.5.
As to C5A A14G C55A A70U, the yeast fitness was at most 0.5.
The same measure for C30A C31A C60U C62G: at most 0.5.
In the case of G25C C29A G52A C66U it was at most 0.5; in that of U2A U16C A45C, 0.651.
Take C31U A36C G41A: the yeast fitness is at most 0.5.
As for G12C C46U, the yeast fitness turned out to be 0.815.
Regarding C22U U64C C66U, the yeast fitness stood at 0.7.
The same measure for C29A A57C U59A: 0.55; for C4A U8A G18A C27U A45U: at most 0.5.
For the variant G6A G38A C61A, the yeast fitness was at most 0.5.
In the case of C24A A42G C49U U59G C62A A69G it was at most 0.5; in that of C27A G38U A45G G48C, at most 0.5; in that of G17A C22A A45C G67C, at most 0.5.
In the case of G12A C31U G52A G56C, the yeast fitness was 0.569.
In the case of C5U U8C C30G C31G A65C it was at most 0.5; in that of A15U C31U A36G, 0.568; in that of A14U A15G C33U A42C, at most 0.5.
As to U26C C27U C62A, the yeast fitness was 0.658.
In the case of A14G A21C A36C A43U it was at most 0.5; in that of U8C U13C U47C A65G, at most 0.5; in that of C5A U16G A21C C24U C30A, 0.618.
The same measure for A14C C22G G25C G44A: at most 0.5.
The same measure for A45C G52C: 0.762; for G12C A65C: 0.783.
For A15C U19A G39A, the yeast fitness is 0.519.
Regarding A36U A57U, the yeast fitness is 0.547.
In the case of C62G U64A it was 0.695; in that of C11U C29U C66A, 0.553.
The same measure for U28A C33A G52A: at most 0.5; for G17C C29A A36G A43U: at most 0.5.
In the case of G10C C31G C33U C60U it was at most 0.5; in that of G17C U54C, 0.536.
Regarding U8G C27U C30A A43C, the yeast fitness was at most 0.5.
For G38A U59G A69G, the yeast fitness was at most 0.5.
G23A A42G: the yeast fitness is 0.747.
The same measure for A14C A42C C49A A70U: 0.588.
As to C22G C62U G68C, the yeast fitness was at most 0.5.
In the case of U19G U28A it was 0.613; in that of C31U G56A, 1.04; in that of G67A A69C, 0.877.
In the case of C5U C22U U35A A37U G67A it was at most 0.5.
The same measure for U28G C31G A45U C46G G58A: 0.529.
Take C11U G67A: the yeast fitness came to 0.816.
In the case of C49A C62U it was 0.717.
Regarding C4A U28A C62U C66A, the yeast fitness was at most 0.5.
The same measure for A14G U59A: 0.894; for U2A U16G C66A: 0.625; for C5A C11G C55U C61A: at most 0.5.
In the case of U7A C29G G50A U64C it was at most 0.5.
For the variant A15U A43G U59C, the yeast fitness turned out to be 0.53.
The same measure for C34G C49G U54C C61U A69G: at most 0.5.
In the case of C29U C62G G68A it was at most 0.5; in that of U2A U28A A37C G58C A69G, at most 0.5; in that of U28C U35A, 0.578.
Take C5G A40U: the yeast fitness came to 0.876.
As to A14C A21U A45C A57G, the yeast fitness is at most 0.5.
In the case of U3G A40U A45U it was 0.585; in that of C27U C33G A43U C60G, at most 0.5.
The same measure for A45C G63A: 0.85.
As to C5U G48A C55U, the yeast fitness worked out at 0.558.
The same measure for G44U G52A C55G A69U: at most 0.5; for U26C A45C: 0.857.
On to C5G G25A A42C G68A, for which the yeast fitness was at most 0.5.
As for A42C U59G, the yeast fitness is 0.752.
In the case of G23C C66A it was at most 0.5; in that of A21G C49U U53C C61G, at most 0.5.
The same measure for C11A C49A C62A: at most 0.5; for A14U U35G C62G: at most 0.5; for G6A U19A G23A: 0.603.
On to U3C C34U G41C C49U G58A U64A, for which the yeast fitness is at most 0.5.
For the variant C27U G38C, the yeast fitness was 0.626.
